Assay results from paper PMC6198128 (Redox Biology, 2018).

What was measured:
[1] = test system: HCT116 (human colon carcinoma); assay: Alamar blue cytotoxicity assay, HCT116; format: cell-based
[2] = Time-dependent 31P{1H} NMR stability in DMSO solution; format: physicochemical
ROS in HL-60 cells = assay: Intracellular reactive oxygen species levels; format: cell-based, human; details: HL-60, DCFH-DA, 1 h
Procedure, shortened: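 Intracellular ROS in HL-60 cells was measured with 2′,7′-dichlorofluorescin diacetate after 1 and 3 h exposure to test compound. Fluorescence was read by flow cytometry, recording 10^4 events per sample with cellular debris omitted. Vehicle served as negative control; results are mean ± S.E.M., compared by ANOVA and Student–Newman–Keuls test.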

[3] = test system: MCF-7 (human breast carcinoma); assay: Alamar blue cytotoxicity assay, MCF-7; format: cell-based
[4] = test system: HSC-3 (human oral squamous cell carcinoma); assay: Alamar blue cytotoxicity assay, HSC-3; format: cell-based
HL-60 cells [5] = assay: Mitochondrial transmembrane potential; format: cell-based, human; details: HL-60, rhodamine 123, 24 h, p < 0.05; DOX 2 µM, OXA 2.5 µM
Procedure, shortened: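 HL-60 cells were grown in RPMI-1640 with 10% FBS, 2 mM L-glutamine and 50 µg/mL gentamycin at 37 °C, 5% CO2. After treatment, cells were loaded with rhodamine 123 (5 µg/mL) for 15 min at 37 °C in the dark and washed in saline.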

HL-60 cells [6] = assay: Internucleosomal DNA fragmentation and cell cycle distribution; format: cell-based, human
Procedure, shortened: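 After 24 or 48 h treatment, HL-60 cells were permeabilized and stained with propidium iodide, and DNA content was measured by flow cytometry. 10^4 events were recorded per sample with debris excluded. Sub-G0/G1 was taken as internucleosomal DNA fragmentation, alongside G0/G1, S and G2/M fractions. Doxorubicin and oxaliplatin were positive controls; ANOVA with Student–Newman–Keuls test.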

[7] = test system: HepG2 (human hepatocellular carcinoma); assay: Alamar blue cytotoxicity assay, HepG2; format: cell-based
[8] = test system: HL-60 (human promyelocytic leukemia); assay: Alamar blue cytotoxicity assay, HL-60; format: cell-based
[9] = test system: SCC-9 (human oral squamous cell carcinoma); assay: Alamar blue cytotoxicity assay, SCC-9; format: cell-based
calf thymus DNA (ctDNA) = assay: DNA intercalation assay; format: binding; details: cell-free, 15 µg/mL ctDNA, 1.5 µM ethidium bromide; complex 5, 10 and 20 µM; doxorubicin 10 µM
Procedure, shortened: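 Ethidium bromide displacement from calf thymus DNA in saline: 15 µg/mL ctDNA, 1.5 µM ethidium bromide, test compound at 5, 10 and 20 µM. Vehicle (0.1% DMSO) was the negative control and doxorubicin (10 µM) the positive control. Fluorescence was read at excitation 320 nm and emission 600 nm. Lower fluorescence was taken as intercalation.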

B16-F10 (mouse melanoma) = assay: Alamar blue cytotoxicity assay, B16-F10; format: cell-based
[10] = test system: PBMC (human peripheral blood mononuclear cells); assay: Alamar blue cytotoxicity assay, PBMC; format: cell-based; details: read-out: IC50 in µM; PBMC non-cancer cells, alamar blue, 72 h
HL-60 cells [11] = format: cell-based, human; details: HL-60, 24 and 48 h, p < 0.05; DOX 2 µM, OXA 2.5 µM
HL-60 cells [12] = assay: Morphological analysis; format: cell-based, human; details: 24 and 48 h, DOX 2 µM, OXA 2.5 µM
Procedure, shortened: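 HL-60 cells were treated for 24 and 48 h, then stained with May-Grunwald-Giemsa and examined by light microscopy. In parallel, forward and side light scatter were quantified by flow cytometry, recording 10^4 events per sample with debris excluded. Vehicle was the negative control, with doxorubicin and oxaliplatin as positive controls.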

[13] = test system: K-562 (human chronic myelogenous leukemia); assay: Alamar blue cytotoxicity assay, K-562; format: cell-based
[14] = HL-60, 1 µM, 24 h of incubation
[15] = HL-60, 1 µM, 48 h of incubation
[16] = HL-60, 2 µM, 24 h of incubation
[17] = HL-60, 2 µM, 48 h of incubation
[18] = HL-60, 4 µM, 24 h of incubation
[19] = HL-60, 4 µM, 48 h of incubation

cis-[PtCl(PIP-OH)(PPh3)2]PF6 [CPP]
more potent than PIP-OH ([1]; HCT116, ratio of IC50): 2.4 fold
more potent than piplartine ([1]; HCT116, ratio of IC50): 1.1 fold
IC50 ([1]; read-out: IC50 in µM, HCT116, alamar blue, 72 h): 4.8 µM
stability in solution (31P{1H} NMR) ([2]; after 1 h of incubation): significant dissociation of PIP-OH ligand from the metal complex
stability in solution (31P{1H} NMR) ([2]; after 48 h): most the PIP-OH was dissociated from the metal complex
ROS levels (ROS in HL-60 cells): caused increasing in the ROS levels
more potent than PIP-OH ([3]; MCF-7, ratio of IC50): 3.6 fold
more potent than piplartine ([3]; MCF-7, ratio of IC50): 1.5 fold
IC50 ([3]; read-out: IC50 in µM, MCF-7, alamar blue, 72 h): 6.8 µM
more potent than PIP-OH ([4]; HSC-3, ratio of IC50): 1.7 fold
more potent than piplartine ([4]; HSC-3, ratio of IC50): 14.1 fold
IC50 ([4]; read-out: IC50 in µM, HSC-3, alamar blue, 72 h): 1 µM
mitochondrial transmembrane potential (HL-60 cells [5]): induced loss of the mitochondrial transmembrane potential
DNA content (%) G0/G1 (HL-60 cells [6]; [14]): 32.0 ± 5.4 %
DNA content (%) G2/M (HL-60 cells [6]; [14]): 13.2 ± 2.9%
DNA content (%) S (HL-60 cells [6]; [14]): 10.5 ± 1.8%
DNA content (%) Sub-G0/G1 (HL-60 cells [6]; [14]): 25.0 ± 1.6 %
DNA content (%) G0/G1 (HL-60 cells [6]; [15]): 49.7 ± 2.2%
DNA content (%) G2/M (HL-60 cells [6]; [15]): 14.5 ± 0.9%
DNA content (%) S (HL-60 cells [6]; [15]): 12.3 ± 1.6%
DNA content (%) Sub-G0/G1 (HL-60 cells [6]; [15]): 19.8 ± 1.4 %
DNA content (%) G0/G1 (HL-60 cells [6]; [16]): 34.3 ± 2.9 %
DNA content (%) G2/M (HL-60 cells [6]; [16]): 15.0 ± 2.5%
DNA content (%) S (HL-60 cells [6]; [16]): 10.3 ± 1.1%
DNA content (%) Sub-G0/G1 (HL-60 cells [6]; [16]): 29.2 ± 0.9 %
DNA content (%) G0/G1 (HL-60 cells [6]; [17]): 48.5 ± 3.1%
DNA content (%) G2/M (HL-60 cells [6]; [17]): 14.1 ± 1.5%
DNA content (%) S (HL-60 cells [6]; [17]): 14.3 ± 0.8%
DNA content (%) Sub-G0/G1 (HL-60 cells [6]; [17]): 25.8 ± 3.8 %
DNA content (%) G0/G1 (HL-60 cells [6]; [18]): 26.7 ± 4.6 %
DNA content (%) G2/M (HL-60 cells [6]; [18]): 15.3 ± 2.6%
DNA content (%) S (HL-60 cells [6]; [18]): 10.1 ± 1.4%
DNA content (%) Sub-G0/G1 (HL-60 cells [6]; [18]): 26.2 ± 4.1 %
DNA content (%) G0/G1 (HL-60 cells [6]; [19]): 41.9 ± 8.6%
DNA content (%) G2/M (HL-60 cells [6]; [19]): 12.8 ± 2.8%
DNA content (%) S (HL-60 cells [6]; [19]): 8.0 ± 2.0 %
DNA content (%) Sub-G0/G1 (HL-60 cells [6]; [19]): 27.3 ± 7.0 %
more potent than piplartine ([7]; HepG2, ratio of IC50): 1.4 fold
IC50 ([7]; read-out: IC50 in µM, HepG2, alamar blue, 72 h): 4.4 µM
more potent than PIP-OH ([8]; HL-60, ratio of IC50): 4.5 fold
more potent than piplartine ([8]; HL-60, ratio of IC50): 7.4 fold
IC50 ([8]; read-out: IC50 in µM, HL-60, alamar blue, 72 h): 1.9 µM
more potent than PIP-OH ([9]; SCC-9, ratio of IC50): 3.8 fold
more potent than piplartine ([9]; SCC-9, ratio of IC50): 2.7 fold
IC50 ([9]; read-out: IC50 in µM, SCC-9, alamar blue, 72 h): 6.2 µM
ethidium bromide fluorescence (displacement from ctDNA) (calf thymus DNA (ctDNA)): did not reduce the ethidium bromide fluorescence
more potent than PIP-OH (B16-F10 (mouse melanoma); B16-F10, ratio of IC50): 56.9 fold
more potent than piplartine (B16-F10 (mouse melanoma); B16-F10, ratio of IC50): 9.6 fold
IC50 (B16-F10 (mouse melanoma); read-out: IC50 in µM, B16-F10, alamar blue, 72 h): 1.1 µM
IC50 [10]: 10.3 µM
apoptotic cells (annexin V-FITC/PI) (HL-60 cells [11]): increasing in apoptotic cells with more pronounced effect after 48 h
cell morphology (HL-60 cells [12]; HL-60, May-Grunwald-Giemsa): reduction in the cell volume, chromatin condensation and fragmentation of the nuclei
forward light scatter (FSC) (HL-60 cells [12]; HL-60, flow cytometry): decrease in FSC
side scatter (SCC) (HL-60 cells [12]; HL-60, flow cytometry): transient increase in SCC
more potent than PIP-OH ([13]; K-562, ratio of IC50): 21.1 fold
more potent than piplartine ([13]; K-562, ratio of IC50): 16.9 fold
IC50 ([13]; read-out: IC50 in µM, K-562, alamar blue, 72 h): 1.1 µM
